# Assay outcomes from PubChem.
# CHOP inh: inhibitors of CHOP promoter induction, primary screen, cell-based, unfolded protein response, luciferase reporter; inhibition, % at 10 µM; CHO-K1 CHOP-promoter luciferase, tunicamycin-induced, 15-18 h; 220,000 tested, 3.8% active; AID 2732, 2010;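 active = compounds that reduced the stress-induced luciferase reporter signal by more than about 70% of percent inhibition, limit read from the data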
# CTSL1 counter: Fasciola hepatica cathepsin L1 inhibitors, primary screen, counter-screen for PFM18AAP inhibitor project, biochemical, QFRET, fluorogenic peptide substrate; 300,000 tested, 0.49% active; recombinant F. hepatica cathepsin L1, Z-Leu-Arg-MCA fluorescence; inhibition, % at 5.96 µM;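 active = inhibition above the mean of all tested compounds plus 3 SD, set per screening campaign, cut at about 17% in these data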
# UPR CHOP act: activators of apoptotic CHOP UPR arm, primary screen, cell-based, CHO-CHOP luciferase reporter, luminescence, uHTS. UPR activation; percent of tunicamycin response over DMSO baseline. activation, % at 10 µM. 330,000 tested, 0.34% active. AID 449763, 2010;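 active = at 10 µM dose, activation of 40% or more, normalized to positive control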
#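 Assay system: CHO cells with stable CHOP pathway luciferase reporter; Buffer or medium: F12 plus 10% serum; Times: 16-18 h cell attachment, then 6 h compound exposure, 37 °C; Signal: luciferase luminescence; Read-out basis: percent activation relative to tunicamycin control; Control set: tunicamycin high control, DMSO low control.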
# UCH37 DUB inh: inhibitors of human UCH37 deubiquitinase, primary screen, biochemical, Ub-AMC cleavage, fluorescence; Ubiquitin carboxyl-terminal hydrolase isozyme L5 (Homo sapiens), Q9Y5K5; purified proteasome/UCH37; inhibition, % (test concentration not listed); 330,000 tested, 0.33% active; AID 588478, 2011;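 active = mean inhibition over replicate wells above about 20%, limit read from the data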
# Target sequence (Q9Y5K5 whole entry, looked up): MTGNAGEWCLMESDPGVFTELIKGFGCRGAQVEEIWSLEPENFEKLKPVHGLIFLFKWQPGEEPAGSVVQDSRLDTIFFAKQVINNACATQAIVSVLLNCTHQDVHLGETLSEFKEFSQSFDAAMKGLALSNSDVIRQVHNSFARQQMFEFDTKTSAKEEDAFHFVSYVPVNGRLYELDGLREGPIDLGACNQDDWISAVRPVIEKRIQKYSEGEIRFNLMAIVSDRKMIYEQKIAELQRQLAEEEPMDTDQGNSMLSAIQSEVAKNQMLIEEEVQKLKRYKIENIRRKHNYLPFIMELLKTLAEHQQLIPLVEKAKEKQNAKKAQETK
#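 Material: Human UCH37 enzyme supplied as purified proteasome complex | Schedule: 30 min compound-proteasome preincubation then 25 min substrate reaction, room temperature | Detection: AMC fluorescence from Ub-AMC cleavage, excitation 355 nm, emission 460 nm | Benchmarks: Wells without proteasome as full block, compound-free enzyme plus substrate as uninhibited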
# UPR XBP1 act: activators of adaptive XBP1 UPR arm, primary screen, cell-based, CHO-XBP1 luciferase reporter, luminescence, uHTS; IRE1-XBP1 UPR activation; percent of tunicamycin response, DMSO as zero; activation, % at 20 µM; 330,000 tested, 0.33% active; AID 463104, 2010;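 active = versus positive control, 20 µM dose yields 30% or more activation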
#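 Assay system: CHO-XBP1 luciferase reporter cells; Schedule: 6 h treatment, 37 °C; Detection: glow luminescence from Steady-Glo reagent; Benchmarks: high control tunicamycin 10 µg/mL final, low control DMSO vehicle only.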
# CHOP inh conf: retest of CHOP induction inhibitors, confirmation, cell-based. shares compounds with CHOP inh. CHO-CHOP promoter luciferase reporter, tunicamycin-induced, luminescence. inhibition, % at 10 µM. 2,100 tested, 45% active. AID 504437, 2011;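 active = mean of three repeat readings of reporter signal inhibition above a set limit, cut at about 70% in these data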
# A number is an active result; - = inactive; . = no result shown. The sample as a whole holds a higher share of hits than the screen did.
SMILES,CHOP inh,CTSL1 counter,UPR CHOP act,UCH37 DUB inh,UPR XBP1 act,CHOP inh conf
C#CC1(O)CCC2C3CCC4=CC(=NOCC(=O)NCC(=O)NC(C(=O)O)C(C)C)CC[C@]4(C)C3CC[C@@]21C (some centres not stated),.,.,.,-,.,.
CC(=O)N1CCN(C(=O)COc2ccc(N(C)S(=O)(=O)c3cccs3)cc2)CC1,-,-,-,-,-,.
CCN1C(=O)/C(=C/c2ccc(N(CC)CC)cc2OC)C(=O)NC1=S,100,-,-,-,-,-
C=CCN1C(=O)/C(=C/c2ccc(N3CCOCC3)o2)C(=O)NC1=S,-,-,-,-,-,.
CCOC(=O)c1c(/N=C/c2c(O)n(-c3cccc(C)c3)c(=O)[nH]c2=O)sc2c1CCCC2,98,-,-,-,-,88
Cc1ccc(NC(=O)CN2C(=O)CN=C(c3ccccc3)c3cc(Cl)ccc32)cc1,107,-,-,-,-,-
CCOc1ccc(N=Cc2c(O)n(Cc3ccccc3)c(=S)[nH]c2=O)cc1,-,-,-,-,-,.
CCOc1cc(/C=C2/C(=O)ON=C2C)ccc1OCc1ccc(F)cc1,99,-,-,-,-,124
NC(N)=N/N=C/c1cn(-c2ccccc2)nc1-c1cccs1,106,-,-,.,-,98
CC(=O)OC[C@]12CCC(C)=C[C@H]1O[C@@H]1[C@H](O)[C@@H](OC(C)=O)[C@@]2(C)[C@]12CO2,104,-,-,-,-,123
O=C(NN=CC1C(=O)NC(=S)N(c2ccccc2)C1=O)c1ccc(O)cc1 (configuration not stated),.,.,.,-,.,.
O=C1NC(=O)N(Cc2ccco2)C(=O)/C1=C/c1ccc(-c2cccc([N+](=O)[O-])c2)o1,98,-,-,-,-,-
CCOC(=O)c1c(N=CC2C(=O)NC(=O)NC2=O)sc2c1CCC2,.,.,.,-,.,.
CCOc1ccc(N=Cc2c(O)n(-c3cc(C)cc(C)c3)c(=O)[nH]c2=O)cc1,-,-,-,-,-,.
COc1ccc(-n2c(/C=C/c3ccc(O)c(OC)c3)nc3ccccc3c2=O)cc1,.,-,-,-,-,.
CCCCCCCSc1cc(OC)c(CCNC)cc1OC,100,-,-,-,-,-
CCCCn1c(=O)c(C(=O)Nc2cnccn2)c(O)c2ccccc21,99,-,-,-,-,93
O=C(COC(=O)c1ccc(O)cc1)Nc1ccc(Cl)cc1C(=O)c1ccccc1,102,-,-,-,-,-
C=CCN1C(=O)NC(=O)/C(=C\c2ccc(-c3ccccc3[N+](=O)[O-])o2)C1=O,105,-,-,-,-,-
C=CCn1c(O)c(C(C)=Nc2ccc(N(CC)CC)cc2)c(=O)[nH]c1=O,-,-,-,-,-,.
COc1ccc(CN2C(=O)NC(=O)/C(=C\c3cc(OC)c(OC)c(OC)c3)C2=O)cc1,-,-,-,-,-,.
C=CCn1c(O)c(C(CC)=Nc2ccc(N(CC)CC)cc2)c(=O)[nH]c1=O,103,-,-,-,-,96
O=C1NC(=S)NC(=O)C1=Cc1cccn1-c1ccc(O)cc1,107,.,.,-,.,-
C[C@H]1C2Cc3ccc(O)cc3C1(C)CCN2CC1CC1 (some centres not stated),-,.,.,.,.,.
O=c1[nH]c(O)c(C=Nc2ccccc2[N+](=O)[O-])c(=O)[nH]1,-,-,-,-,-,.
CC(C)n1c(O)c(C2c3cc(Cl)ccc3Oc3[nH]c(=O)n(C(C)C)c(=O)c32)c(=O)[nH]c1=O (configuration not stated),107,.,.,-,.,-
CCCCCn1c(=O)c(C(=O)Nc2ccccc2Cl)c(O)c2ccccc21,.,-,-,-,-,.
CCCCCn1c(=O)c(C(=O)Nc2nc3ccccc3[nH]2)c(O)c2ccccc21,98,-,-,-,-,109
CN(N=O)c1ccc(O)c(O)c1,-,.,.,.,.,.
